What was measured:
[1] = biological target: T1, Gamma-aminobutyric acid receptor subunit alpha-2 (Homo sapiens, UniProt P47869); assay: Effective concentration against gamma-aminobutyric acid (GABA) A receptor, alpha 2; parameters: species or system Xenopus laevis
T1 sequence (P47869 whole entry): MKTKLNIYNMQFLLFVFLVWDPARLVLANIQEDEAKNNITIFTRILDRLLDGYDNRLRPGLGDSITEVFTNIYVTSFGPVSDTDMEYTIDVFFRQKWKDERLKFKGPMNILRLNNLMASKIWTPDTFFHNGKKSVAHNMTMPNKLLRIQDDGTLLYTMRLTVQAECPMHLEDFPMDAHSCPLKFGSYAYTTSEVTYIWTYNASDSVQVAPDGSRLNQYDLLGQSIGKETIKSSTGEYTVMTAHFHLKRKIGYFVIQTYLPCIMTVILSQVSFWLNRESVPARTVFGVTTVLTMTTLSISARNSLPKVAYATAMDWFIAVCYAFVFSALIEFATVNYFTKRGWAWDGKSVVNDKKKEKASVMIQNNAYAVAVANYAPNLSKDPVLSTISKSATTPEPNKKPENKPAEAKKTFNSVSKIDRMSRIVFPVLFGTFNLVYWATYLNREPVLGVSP
Summary of the method: (§1)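 Xenopus laevis oocytes were injected with human cRNA for the α, β and γ subunits needed to express each receptor subtype (α1, α2, α3 or α5). Electrophysiological recording was used to read potentiation, and the effective concentration and maximal percent potentiation were derived from it.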

[2] = biological target: GABA-A receptor; anion channel; assay: Binding affinity was determined by displacement of [3H]flumazenil from rat cortex homogenates; format: functional
Summary of the method: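 Displacement of [3H]flumazenil from rat cortex homogenates. Values are averages (±SD); some analogues were run once as a single set of triplicates. NA means an IC50 was not achieved at the highest dose tested.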

[3] = biological target: T2, Gamma-aminobutyric acid receptor subunit alpha-1 (Homo sapiens, UniProt P14867); assay: Effective concentration against gamma-aminobutyric acid (GABA) A receptor, alpha 1; parameters: species or system Xenopus laevis; summary of the method: as §1
T2 sequence (P14867 whole entry): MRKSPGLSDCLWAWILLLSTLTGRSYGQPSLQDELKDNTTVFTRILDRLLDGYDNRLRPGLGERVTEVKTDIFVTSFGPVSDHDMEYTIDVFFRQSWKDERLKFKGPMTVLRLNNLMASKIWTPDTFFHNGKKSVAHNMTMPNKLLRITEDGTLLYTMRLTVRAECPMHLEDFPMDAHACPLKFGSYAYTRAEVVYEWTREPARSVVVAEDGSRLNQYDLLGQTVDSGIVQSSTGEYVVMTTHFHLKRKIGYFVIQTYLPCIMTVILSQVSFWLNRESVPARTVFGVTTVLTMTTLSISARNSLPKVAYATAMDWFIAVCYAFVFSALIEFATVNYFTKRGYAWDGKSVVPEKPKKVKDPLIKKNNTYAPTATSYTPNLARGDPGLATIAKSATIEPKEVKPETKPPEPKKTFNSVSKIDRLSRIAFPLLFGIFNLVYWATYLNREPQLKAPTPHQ

[4] = biological target: T3, Gamma-aminobutyric acid receptor subunit alpha-2 (Homo sapiens) (UniProt P47869); assay: Maximum percent potentiation against gamma-aminobutyric acid (GABA) A receptor, alpha 2; details: Xenopus laevis; summary of the method: as §1
T3 sequence (whole entry): T1 sequence (P47869 whole entry)

[5] = biological target: T4, Gamma-aminobutyric acid receptor subunit alpha-3 (Homo sapiens) (UniProt P34903); assay: Maximum percent potentiation against gamma-aminobutyric acid (GABA) A receptor, alpha 3; details: Xenopus laevis; summary of the method: as §1
T4 sequence (whole entry): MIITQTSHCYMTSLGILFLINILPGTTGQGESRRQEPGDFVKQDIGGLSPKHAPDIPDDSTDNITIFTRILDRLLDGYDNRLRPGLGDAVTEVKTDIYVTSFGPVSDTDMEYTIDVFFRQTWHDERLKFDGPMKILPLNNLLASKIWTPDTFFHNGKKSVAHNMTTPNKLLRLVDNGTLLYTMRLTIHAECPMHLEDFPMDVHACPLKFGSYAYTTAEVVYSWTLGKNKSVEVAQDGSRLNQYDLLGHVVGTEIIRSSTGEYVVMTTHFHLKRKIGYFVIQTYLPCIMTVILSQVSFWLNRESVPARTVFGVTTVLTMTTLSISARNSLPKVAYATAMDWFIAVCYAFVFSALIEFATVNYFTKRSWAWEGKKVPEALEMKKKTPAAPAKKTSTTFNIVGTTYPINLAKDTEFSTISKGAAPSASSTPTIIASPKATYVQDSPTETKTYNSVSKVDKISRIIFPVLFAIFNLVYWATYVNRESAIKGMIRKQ

[6] = biological target: T5, Gamma-aminobutyric acid receptor subunit alpha-5 (Homo sapiens) (UniProt P31644); assay: Maximum percent potentiation against gamma-aminobutyric acid (GABA) A receptor, alpha 5; details: Xenopus laevis; summary of the method: as §1
T5 sequence (whole entry): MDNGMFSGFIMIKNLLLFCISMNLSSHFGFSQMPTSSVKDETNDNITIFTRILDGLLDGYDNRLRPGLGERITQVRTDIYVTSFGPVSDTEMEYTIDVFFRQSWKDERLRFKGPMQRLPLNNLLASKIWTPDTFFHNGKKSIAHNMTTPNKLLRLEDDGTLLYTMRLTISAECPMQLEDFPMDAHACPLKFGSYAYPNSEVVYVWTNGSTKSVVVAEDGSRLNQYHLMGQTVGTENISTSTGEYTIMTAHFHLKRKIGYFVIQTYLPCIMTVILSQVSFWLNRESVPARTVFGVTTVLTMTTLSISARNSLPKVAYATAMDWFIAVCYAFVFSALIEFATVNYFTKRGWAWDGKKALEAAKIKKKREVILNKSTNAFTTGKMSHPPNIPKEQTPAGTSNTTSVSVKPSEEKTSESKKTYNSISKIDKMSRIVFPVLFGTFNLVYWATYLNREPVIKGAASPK

[7] = biological target: T6, Gamma-aminobutyric acid receptor subunit alpha-1 (Homo sapiens) (UniProt P14867); assay: Maximum percent potentiation against gamma-aminobutyric acid (GABA) A receptor, alpha 1; details: Xenopus laevis; summary of the method: as §1
T6 sequence (whole entry): T2 sequence (P14867 whole entry)

[8] = biological target: T7, Gamma-aminobutyric acid receptor subunit alpha-3 (Homo sapiens, UniProt P34903); assay: Effective concentration against gamma-aminobutyric acid (GABA) A receptor, alpha 3; parameters: species or system Xenopus laevis; summary of the method: as §1
T7 sequence (P34903 whole entry): T4 sequence (whole entry)

## O=c1[nH]c2c(c3nc(-c4cccc(F)c4)cn13)CN(Cc1ccccc1)CC2
[1]
  EC50: 154 nM
[2]
  Ki: 11.3 nM
[3]
  EC50: 120 nM

## COc1ccccc1-c1cn2c(O)nc3c(c2n1)CN(Cc1ccccc1)CC3
[2]
  Ki: 797 nM

## O=C(OCc1ccccc1)N1CCc2nc(O)n3cc(-c4ccccc4F)nc3c2C1
[4]
  Activity: 8%
[5]
  Activity: 0%
[6]
  Activity: 3%
[7]
  Activity: 5%

## Oc1nc2c(c3nc(-c4ccccc4F)cn13)CN(Cc1c[nH]cn1)CC2
[4]
  Activity: 58%
[5]
  Activity: 49%
[6]
  Activity: 44%
[7]
  Activity: 40%

## O=C(c1ccncc1)N1CCc2nc(O)n3cc(-c4ccccc4F)nc3c2C1
[2]
  Ki: 123 nM

## CC(c1ccccc1)N1CCc2nc(O)n3cc(-c4ccccc4F)nc3c2C1 (configuration not stated)
[2]
  Ki: 2.9 nM

## CCN1CCc2nc(O)n3cc(-c4ccccc4F)nc3c2C1
[4]
  Activity: 0%
[5]
  Activity: 14%
[8]
  EC50: 935 nM
[6]
  Activity: 0%
[2]
  Ki: 56 nM
[7]
  Activity: 0%

## Oc1nc2c(c3nc(-c4ccccc4F)cn13)CN(Cc1ccccc1)CC2
[4]
  Activity: 76%
[5]
  Activity: 120%
[6]
  Activity: 31%
[7]
  Activity: 56%

## O=c1[nH]c2c(c3nc(-c4ccc(F)cc4)cn13)CN(Cc1ccccc1)CC2
[1]
  EC50: 245 nM
[2]
  Ki: 21 nM
[3]
  EC50: 136 nM

## COc1ccc(-c2cn3c(=O)[nH]c4c(c3n2)CN(Cc2ccccc2)CC4)cc1
[1]
  EC50: 143 nM
[2]
  Ki: 2.6 nM
[3]
  EC50: 28 nM

## Oc1nc2c(c3nc(-c4cc(F)cc(F)c4)cn13)CN(Cc1ccccc1)CC2
[2]
  Ki: 72 nM

## O=c1[nH]c2c(c3nc(-c4ccccc4F)cn13)CN(Cc1cccnc1)CC2
[1]
  EC50: 101 nM
[8]
  EC50: 23 nM
[2]
  Ki: 1.4 nM
[3]
  EC50: 56 nM

## CC(c1ccc(F)cc1)N1CCc2nc(O)n3cc(-c4ccccc4F)nc3c2C1 (configuration not stated)
[2]
  Ki: 14.9 nM

## O=c1[nH]c2c(c3nc(-c4ccccc4)cn13)CN(Cc1ccccc1)CC2
[1]
  EC50: 184 nM
[3]
  EC50: 17 nM

## CCCC(=O)N1CCc2nc(O)n3cc(-c4ccccc4F)nc3c2C1
[2]
  Ki: 261 nM

## CC(C)N1CCc2nc(O)n3cc(-c4ccccc4F)nc3c2C1
[2]
  Ki: 51 nM

## Oc1nc2c(c3nc(-c4ccccc4F)cn13)CN(CCCc1ccccc1)CC2
[2]
  Ki: 147 nM

## COc1cccc(-c2cn3c(O)nc4c(c3n2)CN(Cc2ccccc2)CC4)c1
[4]
  Activity: 115%
[7]
  Activity: 123%

## O=C(c1ccccc1)N1CCc2nc(O)n3cc(-c4ccccc4F)nc3c2C1
[2]
  Ki: 83 nM

## Oc1nc2c(c3nc(-c4ccccc4)cn13)CN(Cc1ccccc1)CC2
[4]
  Activity: 179%
[7]
  Activity: 67%

## COc1ccc(-c2cn3c(O)nc4c(c3n2)CN(Cc2ccccc2)CC4)c(F)c1
[2]
  Ki: 0.6 nM

## O=C(c1cccnc1)N1CCc2nc(O)n3cc(-c4ccccc4F)nc3c2C1
[2]
  Ki: 92 nM

## Oc1nc2c(c3nc(-c4ccccc4F)cn13)CN(CCc1ccccc1)CC2
[2]
  Ki: 83 nM

## CCCCOC(=O)N1CCc2nc(O)n3cc(-c4ccccc4F)nc3c2C1
[2]
  Ki: 230 nM

## C=CCN1CCc2[nH]c(=O)n3cc(-c4ccccc4F)nc3c2C1
[1]
  EC50: 284 nM
[8]
  EC50: 344 nM
[2]
  Ki: 26 nM
[3]
  EC50: 170 nM

## O=C(Cc1ccccc1)N1CCc2nc(O)n3cc(-c4ccccc4F)nc3c2C1
[2]
  Ki: 388 nM

## COc1ccc(-c2cn3c(O)nc4c(c3n2)CN(C)CC4)cc1
[2]
  Ki: 240 nM

## CC(c1ccccc1F)N1CCc2nc(O)n3cc(-c4ccccc4F)nc3c2C1 (configuration not stated)
[2]
  Ki: 1.7 nM

## Oc1nc2c(c3nc(-c4ccccc4F)cn13)CN(CC1CCCCC1)CC2
[4]
  Activity: 71%
[5]
  Activity: 115%
[6]
  Activity: 101%
[7]
  Activity: 114%

## CC(=O)N1CCc2nc(O)n3cc(-c4ccccc4F)nc3c2C1
[4]
  Activity: 0%
[5]
  Activity: 11%
[8]
  EC50: 71 nM
[6]
  Activity: 0%
[2]
  Ki: 41 nM
[7]
  Activity: 0%

## Oc1nc2c(c3nc(-c4ccc(F)cc4F)cn13)CN(Cc1ccccc1)CC2
[4]
  Activity: 184%
[5]
  Activity: 95%
[6]
  Activity: 30%
[7]
  Activity: 63%

## COc1cccc(-c2cn3c(=O)[nH]c4c(c3n2)CN(Cc2ccccc2)CC4)c1
[1]
  EC50: 268 nM
[2]
  Ki: 2.3 nM
[3]
  EC50: 81 nM

## C[C@@H](c1ccccc1)N1CCc2nc(O)n3cc(-c4ccccc4F)nc3c2C1
[2]
  Ki: 6.5 nM

## O=C(c1ccccn1)N1CCc2nc(O)n3cc(-c4ccccc4F)nc3c2C1
[2]
  Ki: 73 nM

## Oc1nc2c(c3nc(-c4ccc(Cl)cc4)cn13)CN(Cc1ccccc1)CC2
[2]
  Ki: 121 nM

## O=C(c1ccccc1)N1CCc2nc(O)n3cc(-c4ccccc4)nc3c2C1
[2]
  Ki: 301 nM

## Oc1nc2c(c3nc(-c4cc(F)ccc4F)cn13)CN(Cc1ccccc1)CC2
[4]
  Activity: 82%
[1]
  EC50: 188 nM
[3]
  EC50: 36 nM
[7]
  Activity: 59%

## CCOC(=O)N1CCc2nc(O)n3cc(-c4ccccc4F)nc3c2C1
[2]
  Ki: 64 nM

## C=CCN1CCc2nc(O)n3cc(-c4ccccc4F)nc3c2C1
[4]
  Activity: 18%
[5]
  Activity: 20%
[6]
  Activity: 0%
[7]
  Activity: 5%

## CC(c1cccc(F)c1)N1CCc2nc(O)n3cc(-c4ccccc4F)nc3c2C1 (configuration not stated)
[2]
  Ki: 8.3 nM

## COc1ccc(-c2cn3c(O)nc4c(c3n2)CN(C)CC4)c(F)c1
[2]
  Ki: 45 nM

## Oc1nc2c(c3nc(-c4cccc(Cl)c4)cn13)CN(Cc1ccccc1)CC2
[2]
  Ki: 71 nM

## CN1CCc2nc(O)n3cc(-c4ccccc4F)nc3c2C1
[4]
  Activity: 0%
[7]
  Activity: 0%
